Test [1] deals with HeLa. In words: Cytotoxicity against human HeLa cells assessed as reduction in cell viability after 48 hrs by Alamar blue staining based fluorescence assay. The test is classed as functional. Summed up: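 HeLa cells seeded at 1×10^5 cells/ml in MEM with 10% FBS, 1% NEAA, 2 mM glutamine and 1% antibiotic-antimycotic, grown 24 h at 37°C under 5% CO2. Compounds then added for 48 h at concentrations up to 1.6 mM. Readings normalized to DMSO-only controls set at 100%.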
A general note: Resazurin is reduced to fluorescent resorufin, in cell work by metabolically active cells.

Test [2] relates to HeLa. Put plainly: Induction of morphological changes in human HeLa cells assessed as loss of cells by microscopic method. The test is classed as functional, cell-based. Summed up: (§1)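 HeLa cells seeded at 1×10^5 cells/ml and grown for 24 h at 37°C under 5% CO2, then exposed to compounds for 48 h. Cell loss and rounding of the remaining cells were judged against DMSO-treated controls by inverted phase microscopy at ×10 magnification, with camera images taken after treatment.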

Test [3] has as its system HeLa. In words: Induction of morphological changes in human HeLa cells assessed as cell rounding by microscopic method. The test is classed as functional, cell-based. Summed up: as §1
Test [4] relates to HeLa. In words: Cytotoxicity against human HeLa cells assessed as reduction in cell viability at 1 uM after 48 hrs by Alamar blue staining based fluorescence assay relative to control. The test is classed as functional. Summed up:
(§2)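 HeLa cells seeded at 1×10^5 cells/ml in MEM with 10% FBS, 1% NEAA, 2 mM glutamine and 1% antibiotic-antimycotic, grown 24 h at 37°C under 5% CO2. Compounds then added for 48 h at concentrations up to 1.6 mM. Alamar blue applied for 3 h, plates cooled to room temperature, fluorescence read at ex 544, em 590 nm. Readings normalized to DMSO-only controls set at 100%. IC50 taken from concentration-response curve fits, mean ± SEM, n=3-4.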

Test [5] concerns HeLa. Put plainly: Cytotoxicity against human HeLa cells assessed as reduction in cell viability at 2.5 uM after 48 hrs by Alamar blue staining based fluorescence assay relative to control. In kind it is functional. Summed up:
as §2

Test [6] deals with HeLa. In words: Cytotoxicity against human HeLa cells assessed as reduction in cell viability at 5 uM after 48 hrs by Alamar blue staining based fluorescence assay relative to control. The test is classed as functional. Summed up:
as §2

The structures appear in SMILES notation.

Activity and IC50 data for four molecules are collected here from ChEMBL document CHEMBL4011600, “Identification of compounds with cytotoxic activity from the leaf of the Nigerian medicinal plant, Anacardium occidentale L. (Anacardiaceae)” (Bioorg Med Chem, 2017).

As a reminder, the IC50 is the concentration needed to halve the response being measured.

Consider `COC(=O)c1cc(OC)c(CCc2c(OC)cc(C(=O)OC)cc2OC)c(OC)c1`, for which, in the test on HeLa [1], the Activity result was “Dose-dependent effect” and the half-inhibitory concentration (IC50) amounted to 46.5 µM.

On to `COC(=O)c1cc(O)c(O)c(O)c1` [GALLIC ACID METHYL ESTER], for which, in the test on HeLa [1], the Activity result was “Dose-dependent effect” and the half-maximal inhibitory concentration (IC50) came out at 267 µM.

As to `C=C1C(=O)O[C@@H]2/C=C(/C)[C@H](O)C/C=C(\C)[C@@H](O)[C@H](OC(=O)/C(C)=C\C)[C@@H]12`, the Activity result in the test on HeLa [1], in the test on HeLa [2] and in the test with HeLa [3] was “Dose-dependent effect” throughout. For the same molecule, the IC50 with HeLa [1] was determined as 36.2 µM.

For `COc1cccc2c1C(=O)c1c(O)c3c(c(O)c1C2=O)C[C@@](O)(C(=O)CO)C[C@@H]3O[C@H]1C[C@H](N)[C@H](O)[C@H](C)O1` [DOXORUBICIN], in the test with HeLa [1], the 50% inhibitory concentration (IC50) was determined as 2.3 µM. The Activity with HeLa [4] turned out to be 106.5%; in the test on HeLa [5] it was 50.8%; in the test on HeLa [6] it was 40%.
